# Screens: PubChem BioAssay, Johns Hopkins Ion Channel Center
# This is a sample that favours compounds with a hit; in the whole collection about 2.3% have one here.
# TRPC6 inh = mouse TRPC6 channel inhibition. Q61143. HEK293-TRPC6, membrane potential dye, ACh-evoked depolarization; active compounds read low. B-score at 10 µM. 310,000 compounds, 1.1% hits. AID 2553;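 active = B-score under library mean minus 3 SD, initial fluorescence not abnormally high, positive integrated signal ratio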;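 note: B-score derived from integrated fluorescence ratio over the kinetic read; more negative B-score means stronger inhibition of depolarization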
# Target sequence (Q61143 whole entry, looked up): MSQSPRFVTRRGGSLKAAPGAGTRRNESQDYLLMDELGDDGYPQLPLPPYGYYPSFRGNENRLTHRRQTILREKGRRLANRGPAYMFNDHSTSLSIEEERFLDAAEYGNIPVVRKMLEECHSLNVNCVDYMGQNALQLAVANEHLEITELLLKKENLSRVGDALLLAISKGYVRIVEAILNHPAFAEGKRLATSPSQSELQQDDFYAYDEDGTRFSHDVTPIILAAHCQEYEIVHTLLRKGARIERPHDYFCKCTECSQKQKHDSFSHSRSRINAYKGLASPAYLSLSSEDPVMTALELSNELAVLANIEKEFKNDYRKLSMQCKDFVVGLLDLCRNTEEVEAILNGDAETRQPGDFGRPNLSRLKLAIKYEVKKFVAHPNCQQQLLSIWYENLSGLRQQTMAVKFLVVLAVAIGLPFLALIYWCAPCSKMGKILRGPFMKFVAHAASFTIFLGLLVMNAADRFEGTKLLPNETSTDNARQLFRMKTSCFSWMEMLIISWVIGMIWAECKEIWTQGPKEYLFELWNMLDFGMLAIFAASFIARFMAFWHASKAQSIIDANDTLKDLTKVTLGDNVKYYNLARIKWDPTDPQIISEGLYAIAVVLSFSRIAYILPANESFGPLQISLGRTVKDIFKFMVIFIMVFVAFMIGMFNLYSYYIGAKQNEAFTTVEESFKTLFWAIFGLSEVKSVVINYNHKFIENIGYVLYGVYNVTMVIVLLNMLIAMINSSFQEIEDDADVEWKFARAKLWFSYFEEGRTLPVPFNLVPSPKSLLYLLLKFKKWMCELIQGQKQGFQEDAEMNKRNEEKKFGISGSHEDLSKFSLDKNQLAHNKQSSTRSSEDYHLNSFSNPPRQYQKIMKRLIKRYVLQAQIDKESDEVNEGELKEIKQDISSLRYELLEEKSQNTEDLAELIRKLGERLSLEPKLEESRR
# TRPC4 PAM = TRPC4 (mouse) allosteric potentiation | HEK293 TRPC4beta/mu-opioid, DAMGO EC20, Fluo-4 Ca2+ flux; active compounds read high | B-score at 10 µM | AID 2227 | 310,000 compounds, 0.42% hits | Q9QUQ5;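 active = B-score of calcium response area above 5 SD of library B-scores, with initial fluorescence ratio within 5 SD of library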
# TRPC4 inh = inhibitors of mouse TRPC4 channel. Q9QUQ5. HEK293 TRPC4beta/mu-opioid, DAMGO-evoked Fluo4 calcium flux; active compounds read low. B-score at 10 µM. 300,000 compounds, 0.39% hits. AID 2247;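 active = B-score over 3 SD under the library average, no early fluorescence shift, positive overall ratio signal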
#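 test system = HEK293 cells with stable TRPC4beta plus mu-opioid receptor expression | detection = Fluo4 Ca2+ flux fluorescence | read-out = integrated fluorescence ratio relative to baseline, converted to per-well B score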
# TRPC4 act = TRPC4 (mouse) channel activation | B-score at 10 µM | AID 2237 | HEK293 TRPC4beta/mu-opioid, Fluo4 calcium fluorescence; active compounds read high | 310,000 compounds, 0.49% hits;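 active = B-score above 5 SD of library B-scores, and initial fluorescence ratio not above library mean plus 5 SD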;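 note: positive B-score marks a calcium rise read as TRPC4 activation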
#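 Test system: HEK293 cells stably co-expressing mouse TRPC4beta and mu-opioid receptor | Schedule: Fluo4 dye loading 45 min at room temperature, 110 s recording | Measured by: Kinetic Fluo4 calcium fluorescence, 5 s baseline at 1 Hz | Evaluation: B score of integrated ratio | Controls: Buffer (low) and maximal DAMGO (high)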
# TRPC6 activator = mouse TRPC6 channel activation | HEK293-TRPC6 membrane potential dye fluorescence; active compounds read high | B-score at 10 µM | Q61143 | 310,000 compounds, 0.13% hits | AID 2550;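 active = B-score of the integrated fluorescence ratio above library mean plus 3 SD, and starting fluorescence ratio within library mean plus 5 SD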;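 note: higher score means more depolarization so channel activation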
# TRPC4 sel inh 2 = second check of whether TRPC6 inhibitors also affect mouse TRPC4 | inhibition, % at 10 µM | 920 compounds, 42% hits | shares compounds with TRPC6 inh | HEK293 TRPC4/MOR, membrane potential dye fluorescence; channel activated by saturating DAMGO dose;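 active = compounds whose fluorescence signal differed from control wells by over 3 SD, either direction, in both duplicate plates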
# TRPC4 spec = mouse TRPC4 off-target activity of TRPC6 inhibitors. AID 2777. activity change, negative = inhibition, % at 10 µM. HEK293 TRPC4/mu-opioid, membrane potential fluorescence. shares compounds with TRPC6 inh. 920 compounds, 61% hits;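 active = rise or fall in signal beyond 3 SD of buffer-only wells in both replicate plates, either sign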;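 note: integrated kinetic ratio of fluorescence range over baseline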
# HEK293 MPD ctr 2-1 = second check of TRPC6 inhibitor effects in parental HEK293 cells. 920 compounds, 31% hits. parental HEK293 membrane potential dye fluorescence; maximal acetylcholine challenge after compound addition. AID 2779. shares compounds with TRPC6 inh. signal change vs control, % at 10 µM;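 active = membrane potential signal moving either way by over 3 SD of the maximum-effect control, in both duplicate plates, meaning non-specific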
# HEK293 MPD ctr-1 = counter-screen for TRPC6 inhibitors: effect in parental HEK293 cells; parental HEK293 membrane potential dye fluorescence; shares compounds with TRPC6 inh; AID 2780; membrane potential signal change, % at 10 µM; 920 compounds, 60% hits;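 active = membrane potential signal shifting up or down by more than 3 SD of buffer-only wells, on both duplicate plates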
# HEK293 MPD ctr-2 = checks TRPC6 modulator effects in parental HEK293 cells. membrane potential dye fluorescence. shares compounds with TRPC6 inh. membrane potential signal change, % at 10 µM. AID 488924. 2,400 compounds, 51% hits;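 active = membrane potential signal moves up or down beyond 5 SD from buffer-only wells, on both duplicate plates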
# HEK293 MPD ctr 2-2 = second counter-screen for TRPC6 modulators: effect in parental HEK293 cells. inhibition, % at 10 µM. 2,400 compounds, 14% hits. membrane potential dye fluorescence; after compound, maximal acetylcholine stimulation. AID 488926. shares compounds with TRPC6 inh;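 active = membrane potential signal drops by more than 5 SD from the mean control signal, in both duplicate plates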
# TRPC4 ctr mod = mouse TRPC4 off-target activity of TRPC6 modulators; shares compounds with TRPC6 inh; HEK293 TRPC4/mu-opioid, membrane potential fluorescence; 2,400 compounds, 69% hits; percent change from control (negative = decrease, positive = increase), % at 10 µM;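 active = membrane potential signal moved up or down beyond 5 SD of buffer control wells, in both duplicate plates, actives on both sides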
# TRPC4 ctr inh 2 = mouse TRPC4 off-target activity of TRPC6 modulators, second screen. AID 488928. 2,400 compounds, 55% hits. shares compounds with TRPC6 inh. HEK293 TRPC4/mu-opioid, membrane potential dye fluorescence; stimulated with maximal-effect DAMGO. inhibition, % at 10 µM;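 active = drop in membrane potential signal beyond 5 SD of the control wells in both duplicate plates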;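 note: TRPC4 counter screen for TRPC6 hits run under conditions tuned for TRPC6 not TRPC4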
# TRPC6 inh conf = mouse TRPC6 inhibitor confirmation | shares compounds with TRPC6 inh | 3,300 compounds, 43% hits | HEK293-TRPC6, membrane potential dye, ACh-evoked depolarization | inhibition, % at 10 µM;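 active = fluorescence ratio falls more than 5 SD below the full-stimulation control mean, in both duplicate runs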;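 note: integrated fluorescence ratio of peak minus minimum over baseline after agonist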
# TRPC6 act conf = confirmation of mouse TRPC6 activators; activation, % at 10 µM; 2,800 compounds, 11% hits; shares compounds with TRPC6 inh; HEK293-TRPC6 membrane potential dye fluorescence, FDSS; AID 488961;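 active = ratio signal rise beyond 5 SD above unstimulated control wells' mean, seen in both duplicate runs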
# Numbers stand for hits; i = inactive; nt = no result shown.
SMILES,TRPC6 inh,TRPC4 PAM,TRPC4 inh,TRPC4 act,TRPC6 activator,HEK293 MPD ctr-2,HEK293 MPD ctr 2-2,TRPC4 ctr mod,TRPC4 ctr inh 2,TRPC6 inh conf,TRPC6 act conf,others
COc1ccc(S(=O)(=O)N2CCc3cc(OC)c(OC)cc3C2)cc1,-7.1,i,i,i,i,nt,nt,nt,nt,i,i,TRPC4 sel inh 2=i;TRPC4 spec=i;HEK293 MPD ctr 2-1=i;HEK293 MPD ctr-1=i
Cc1ccc(S(=O)(=O)N(CC(=O)N2CCOCC2)c2ccccc2F)cc1,i,i,i,i,i,nt,nt,nt,nt,nt,nt,
CCCCOc1ccc(CSC(=N)N)cc1Cl,-6.7,i,i,i,i,nt,nt,nt,nt,i,i,TRPC4 sel inh 2=70%;TRPC4 spec=i;HEK293 MPD ctr 2-1=266%;HEK293 MPD ctr-1=2.0%
CCN1C(=O)/C(=C/C=C2/Sc3ccccc3N2CCO)SC1=S,i,i,i,i,i,nt,nt,nt,nt,nt,nt,
Cc1ccccc1C(=O)NCCSc1ccccc1,-7.5,i,i,i,i,nt,nt,nt,nt,i,i,TRPC4 sel inh 2=i;TRPC4 spec=3.9%;HEK293 MPD ctr 2-1=i;HEK293 MPD ctr-1=2.1%
Cc1cccc(NC(=S)N2CCN(C(=O)c3ccco3)CC2)c1C,i,i,i,i,i,nt,nt,nt,nt,nt,nt,
COc1cc(NC2=Nc3cccc4cccc2c34)cc(OC)c1OC,-5.1,i,i,i,i,i,i,i,32%,i,i,
O=C1COc2ccc(S(=O)(=O)N3CCCC3)cc2N1,i,i,i,i,i,nt,nt,nt,nt,nt,nt,
CC(C)N1CCc2c(sc(NC(=S)NC(=O)c3ccccc3)c2C#N)C1,i,i,i,71,48,i,i,8.0%,i,i,i,
CCOc1ccccc1CSc1nc2ccccc2[nH]1,-5.77,i,i,i,i,i,i,i,i,i,i,
COc1cccc(CC2(CO)CCN(Cc3cnc(N4CCOCC4)s3)CC2)c1,i,i,i,i,i,nt,nt,nt,nt,nt,nt,
CCS(=O)(=O)c1ccc(O)c(NC(=O)Nc2ccc(C(C)(C)C)cc2)c1,i,i,i,i,i,nt,nt,nt,nt,nt,nt,
CCOc1ccccc1NC(=O)C(Sc1nnnn1C)c1ccccc1 (centres undefined),i,i,i,i,i,nt,nt,nt,nt,nt,nt,
COc1cc(C(=O)N/C(=C\c2cn(C)c3ccccc23)C(=O)NCCN2CCOCC2)cc(OC)c1OC,i,i,i,i,i,nt,nt,nt,nt,nt,nt,
CC1=NN(c2ccccc2)C(=O)/C1=C/c1cn(C)c2ccccc12,-5.4,i,i,i,i,i,i,-12%,40%,i,i,
O=C(O)c1cccc(S(=O)(=O)N2CCN(Cc3ccc4c(c3)OCO4)CC2)c1,i,i,i,i,i,nt,nt,nt,nt,nt,nt,
